Xi reactivation = X-chromosome reactivation activator. XiGFP mouse fibroblasts, % GFP-positive cells imaging, 3 d; cells co-treated with 5-aza-dC sensitizer; scaled so ellipticine positive control = 100%. activation, % at 7.58 µM. 360,000 tested, 0.055% active;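 active = mean normalized replicate activation at least 10% and every replicate at or above 10%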;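 note: 0% = median of on-plate neutral control wells and 100% = ellipticine 6 µM median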
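Assay system – SV40-immortalized XiGFP fibroblast cells, line 68-5-11 · Buffer or medium – DMEM supplemented with 5-aza-dC as sensitizing agent · Dosing – one concentration, pinned · Benchmarks – positive control ellipticine, 6 µM final · Times – 3 days compound exposure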
TROY signal inh = inhibitors of TROY-dependent NF-kB signaling. Q293 LMP1-TROYcd NF-kB luciferase reporter, 4 h. inhibition, % at 10 µM. 360,000 tested, 0.98% active. AID 1347056;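 active = compounds whose plate-normalised and pattern-corrected inhibition of the luciferase reporter signal at the single screening dose is 50% or more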
LGR2 antag = Drosophila LGR2 receptor signaling inhibition; HEK293 LGR2, CRE-luciferase, bursicon-stimulated, 4 h; inhibition, % at 9.99 µM; AID 720647; 380,000 tested, 0.35% active;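 active = drop in luminescence signal, shown as inhibition above about 50% in the replicate tests, limit read from the data, passing the limit was not always enough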;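 note: agonist challenge used bursicon conditioned medium at about half maximal strength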
TWEAK Fn14 block = TWEAK-Fn14 signaling inhibition; inhibition, % at 10 µM; TWEAK-stimulated Fn14 reporter cells, luciferase luminescence, 8 h; 360,000 tested, 2% active; in the data active = inhibition above about 50%
CaV13 ICDI inh = Disruptors of the CACNA1D IQ motif to Ca2+-dependent inactivation inhibitor domain association, primary screening, Förster resonance energy transfer in intact living …. HEK cells, CFP/YFP FRET ICDI-IQ, plate reader, 10 min; percent FRET-ratio fall versus neutral wells. inhibition, % at 12.3 µM. 340,000 tested, 0.098% active;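 active = mean replicate inhibition of at least 30% and at least 1% of replicates passing that level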;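 note: 0% = median of the neutral control wells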
Active calls of the source: *; nt = no result shown. Compounds with a hit are over-represented: about 2% of the library has one in this group of screens.

SMILES | Xi reactivation | TROY signal inh | LGR2 antag | TWEAK Fn14 block | CaV13 ICDI inh
O=[N+]([O-])c1nn(-c2ccc3c(c2)OCCO3)n(O)c1=Nc1ccc(Cl)cc1 | nt | 87.9* | 34.3 | 100.5* | -7.1
C=CCC[C@H](Cc1ccc(F)cc1)C(=O)OC[C@H](Cc1c[nH]c2ccccc12)NC(=O)[C@@H](CC=C)CC(=O)N(CCO)Cc1ccccc1 | 0.1 | 45.0 | 45.5 | 60.0* | -10.5
COc1cc(CNc2ncnc3c2ncn3[C@H]2CN(Cc3ccc(C(=O)O)cc3)C[C@@H](CO)O2)cc(OC)c1OC | -0.1 | -14.1 | 8.7 | -2.0 | -5.9
O=C1c2sc3nc4ccccc4n3c2C(=O)N1c1ccccc1Cl | nt | nt | nt | -0.7 | nt
O=S(=O)(Nc1cccc2ncccc12)c1cccs1 | nt | 65.1* | nt | 106.5* | nt
O=C(C[C@@H]1CC[C@@H](NC(=O)Nc2ccccc2)[C@H](CO)O1)NCc1ccccn1 | 0.4 | nt | -7.2 | nt | nt
Cc1cc(C)cc(N=c2c([N+](=O)[O-])nn(-c3ccc4c(c3)OCCO4)n2O)c1 | 0.0 | 34.3 | -3.2 | 24.7 | -4.8
C=C1C(=O)OC2C1CCC(C)C1C=CC(=O)C12C (configuration not stated) | 1.1 | 2.1 | 0.4 | 48.0 | -10.2
COc1ccc2c3c(n(C)c2c1)[C@@H](CO)N(C(=O)NC(C)C)CC31CN(C(=O)NC(C)C)C1 | 0.3 | nt | 8.7 | nt | nt
COCC#Cc1ccc2c(c1)O[C@@H](CN(C)Cc1ccccc1F)[C@H](C)CN([C@H](C)CO)S2(=O)=O | 0.4 | nt | 0.5 | nt | nt
O=C(COC(=O)Cc1n[nH]c(=O)c2ccccc12)Nc1ccc(Cl)cc1F | 0.1 | 2.9 | -1.8 | -4.9 | -4.0
Cc1ccc(S(=O)(=O)N(C)C[C@H]2OCCCC[C@H](C)Oc3ccc(NS(=O)(=O)c4cn(C)cn4)cc3C(=O)N([C@@H](C)CO)C[C@H]2C)cc1 | 0.1 | nt | -9.8 | nt | nt
Cc1cccc(C(=O)Nc2ncc(CN3CCOCC3)s2)c1 | nt | -6.5 | 4.6 | 66.2* | -8.3
CNC(=O)c1nnsc1S(=O)(=O)c1ccc(Cl)cc1 | 0.0 | 69.2* | 102.6* | 58.8* | -4.1
Cc1noc(C)c1S(=O)(=O)Nc1ccc2c(c1)C(=O)N([C@@H](C)CO)C[C@H](C)[C@H](CN(C)Cc1ccc3c(c1)OCO3)OCCCC[C@@H](C)O2 | 0.0 | nt | -13.7 | nt | nt
O=C(NCCc1ccccn1)c1ccc(OC2CCN(CCc3ccccc3)CC2)cc1 | 0.0 | 9.1 | -59.9 | 24.4 | -5.7
CC1CCC/C(=N/Nc2nc3ccccc3s2)C1 (configuration not stated) | 0.0 | 23.3 | -28.0 | -6.2 | -5.1
CCc1ccc(S(=O)(=O)/N=C2\C=C(NS(=O)(=O)c3ccccc3)C(=O)c3ccccc32)cc1 | -0.1 | -22.3 | 2.0 | -5.8 | -14.8
COc1ccc(C(=O)CSC(=S)N2CCCCC2)cc1 | nt | 12.4 | nt | 60.4* | nt
Cc1ccc(S(=O)(=O)N(C)C[C@H]2Oc3c(NC(=O)c4cc(C)nn4C)cccc3C(=O)N([C@H](C)CO)C[C@@H]2C)cc1 | 3.9 | nt | 11.3 | nt | nt
Cc1cc([N+](=O)[O-])nn1CC(=O)NC(C)c1ccccc1 (configuration not stated) | 0.1 | -3.5 | 3.8 | 110.3* | -1.7
CCCCNC(=S)NNc1c(Cl)cc(Cl)cc1Cl | 0.0 | -4.2 | -2.7 | 5.6 | -1.9
O=[N+]([O-])c1nn(-c2ccc3c(c2)OCCO3)n(O)c1=Nc1ccccc1 | -0.1 | 88.2* | 22.3 | 103.9* | -4.9
Cc1cc(C)c(C(=O)COC(=O)Cn2cnnn2)cc1C | nt | 8.2 | nt | -15.6 | -4.1
CC1(C(=O)OCC(=O)Nc2nc(-c3ccc(F)c(F)c3)cs2)CC1(Cl)Cl (configuration not stated) | 0.1 | 81.7* | 19.2 | 72.5* | -9.5
SMILES | Xi reactivation | TROY signal inh | LGR2 antag | TWEAK Fn14 block | CaV13 ICDI inh
CC1CCc2c(sc3nc(SCC(=O)O)n(-c4ccccc4)c(=O)c23)C1 (configuration not stated) | 0.0 | -26.8 | 16.1 | 88.7* | -4.6
C[C@H]1CN([C@@H](C)CO)C(=O)c2cc(C#CCN(C)C)cnc2O[C@@H]1CN(C)C(=O)Nc1cccc(F)c1 | 0.4 | nt | -6.2 | nt | nt
COc1ccc(NC(=O)c2ccc(Cl)c(S(=O)(=O)N3CC(C)OC(C)C3)c2)cn1 (configuration not stated) | -0.1 | 14.3 | 0.8 | 26.5 | -5.5
C[C@@H]1CN([C@@H](C)CO)C(=O)c2cc(C#Cc3cccnc3)cnc2O[C@@H]1CN(C)C | -1.2 | nt | 17.9 | nt | nt
N#CC(C#N)=NNc1ccc(S(=O)(=O)N2CCCCC2)cc1 | -0.1 | 59.0* | nt | 47.8 | -14.5
O=C(/C=C/c1ccccc1O)c1ccco1 | 0.1 | -34.3 | -4.9 | 22.8 | -1.4
NC(=O)C(C(=O)/C=C/c1ccc(Cl)cc1)=C1SCCS1 | 1.2 | -1.7 | 24.8 | 51.3* | -15.3
Cc1c(CCC(=O)O)c(=O)oc2cc3oc4c(c3cc12)CCCC4 | -0.1 | 12.1 | -51.9 | 51.1* | -4.0
COc1ccc(-c2csc(NC(=S)NC(=O)/C=C/c3ccc(C(C)C)cc3)n2)cc1OC | 0.0 | 69.8* | 10.2 | 65.6* | nt
COc1ccc(-c2cn[nH]c2-c2ccc(OCC(=O)NN)cc2O)cc1OC | 0.0 | 3.8 | 7.5 | -1.5 | -1.1
Cc1cc(Sc2ccc([N+](=O)[O-])cn2)ccc1Br | 0.0 | -19.5 | -14.0 | -19.8 | -5.2
COc1ccc(S(=O)(=O)Nc2ccc3c(c2)CC(=O)N([C@H](C)CO)C[C@H](C)[C@@H](CN(C)S(=O)(=O)c2ccccc2)O3)cc1 | -1.2 | nt | -3.4 | nt | nt
O=C1N[C@@H](c2ccccc2)COC(=O)[C@@H](Cc2ccc(F)cc2)CC/C=C/C[C@@H]1CC(=O)N(CCO)Cc1ccccc1 | 0.0 | 18.3 | 4.9 | 59.5* | -8.3
Cc1ccc(C(=O)Nc2ccc3ccccc3c2)cc1 | 0.2 | 53.7* | nt | 87.1* | -21.5
Cc1cccc(C(=O)n2c(=S)nc3cc(C)ccn32)c1 | 0.0 | 70.9* | 79.8* | 85.4* | -2.6
COC(=O)C1=C(C)NC(=O)NC1c1ccc(N2CCC(c3ccccc3)=N2)cc1 (configuration not stated) | 0.1 | 51.7* | 1.7 | 40.7 | -4.3
Cc1ccc(NC2=C(N3CCCCC3)C(=O)c3ccccc3C2=O)cc1 | nt | 26.9 | -14.8 | 64.1* | nt
O=C(Cc1ccccc1)Nc1nc2ccccc2[nH]1 | nt | 64.0* | -33.4 | 38.8 | -9.6
Cc1cc(/C=C2\SC(=S)N(C)C2=O)c(C)n1-c1ccc(O)cc1 | 0.2 | 81.7* | 64.2* | 104.0* | -4.5
CO[C@@H]1CN(C)C(=O)c2cc(NS(C)(=O)=O)ccc2OC[C@@H](C)N(Cc2ccccn2)C[C@@H]1C | 0.1 | nt | -10.9 | nt | nt
CCCc1[nH]n(-c2nc3ccccc3s2)c(=O)c1C=NCC(C)C | nt | -16.0 | nt | -20.8 | nt

Assay outcomes deposited in PubChem BioAssay by several laboratories.
